Drawing on ChEMBL document CHEMBL4834402, “Discovery of TAK-981, a First-in-Class Inhibitor of SUMO-Activating Enzyme for the Treatment of Cancer” (J Med Chem, 2021), this text covers IC50 for 13 compounds.

A value given as a limit tells only on which side of the number the result lay.

Experiment [1] has as its target T1, SUMO-activating enzyme (Homo sapiens, UniProt Q9UBT2). Description: Inhibition of SAE in human HCT116 cells assessed as redistribution of SUMO2/3 proteins from nucleus to cytosol preincubated for 2 hrs followed by compound washout and measured immediately by immunofluorescence assay. The format is cell-based, HCT-116. In a few lines:
(§1)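 Washout format of the SUMO2/3 immunofluorescence assay in HCT116 cells. Cells were exposed to a range of concentrations for 2 h, then washed free of compound.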

Experiment [2] addresses T1, SUMO-activating enzyme. Description: Inhibition of SAE in human HCT116 cells assessed as redistribution of SUMO2/3 proteins from nucleus to cytosol preincubated for 2 hrs followed by compound washout and measured after 8 hrs by immunofluorescence assay. The format is cell-based, HCT-116. The procedure, abridged:
as §1

The next experiment addresses T2, NEDD8 activating enzyme (Homo sapiens, UniProt Q8TBC4).
T2 sequence (Q8TBC4 whole entry): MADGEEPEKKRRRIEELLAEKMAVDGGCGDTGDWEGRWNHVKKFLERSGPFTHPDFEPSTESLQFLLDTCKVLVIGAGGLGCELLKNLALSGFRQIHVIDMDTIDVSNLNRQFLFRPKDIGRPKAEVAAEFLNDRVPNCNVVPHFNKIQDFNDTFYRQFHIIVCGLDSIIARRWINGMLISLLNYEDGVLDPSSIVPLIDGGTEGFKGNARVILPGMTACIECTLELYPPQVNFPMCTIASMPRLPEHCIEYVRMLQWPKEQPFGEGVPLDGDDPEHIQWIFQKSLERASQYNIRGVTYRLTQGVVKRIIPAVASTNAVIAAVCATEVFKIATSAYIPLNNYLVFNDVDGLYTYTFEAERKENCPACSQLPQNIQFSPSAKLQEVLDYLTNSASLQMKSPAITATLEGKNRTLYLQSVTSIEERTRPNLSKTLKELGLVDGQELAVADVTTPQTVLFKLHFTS
T2 sequence (Q13564 whole entry): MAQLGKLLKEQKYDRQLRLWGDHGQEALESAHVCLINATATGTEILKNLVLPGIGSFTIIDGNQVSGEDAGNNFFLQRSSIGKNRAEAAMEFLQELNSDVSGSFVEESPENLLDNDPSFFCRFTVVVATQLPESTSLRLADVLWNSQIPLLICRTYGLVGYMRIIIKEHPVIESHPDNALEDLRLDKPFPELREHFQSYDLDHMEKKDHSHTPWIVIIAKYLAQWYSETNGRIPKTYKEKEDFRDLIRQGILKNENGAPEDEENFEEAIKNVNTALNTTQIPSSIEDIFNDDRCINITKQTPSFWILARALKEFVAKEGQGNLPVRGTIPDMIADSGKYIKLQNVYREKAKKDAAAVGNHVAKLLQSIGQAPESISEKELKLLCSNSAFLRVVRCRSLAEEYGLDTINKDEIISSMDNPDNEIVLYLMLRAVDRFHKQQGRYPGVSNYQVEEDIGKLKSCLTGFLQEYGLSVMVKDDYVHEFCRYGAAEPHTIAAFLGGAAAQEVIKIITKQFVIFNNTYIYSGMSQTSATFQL
Description: Inhibition of recombinant NAE (unknown origin) in presence of ATP at Km concentration by HTRF assay. The format is protein-complex assay.

The target of experiment [3] is T1, SUMO-activating enzyme. Description: Inhibition of recombinant SAE (unknown origin) assessed as reduction in transfer of SUMO1 to UBC9 using SUMO1 as a substrate in presence of ATP at Km concentration by HTRF assay. The format is protein-complex assay. The procedure, abridged: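 HTRF transthiolation assay measuring transfer of SUMO1 to UBC9, the E2 for SAE.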
A general note: In TR-FRET formats the signal depends on donor and acceptor labels being close together.

The target of experiment [4] is T1, SUMO-activating enzyme. The experiment in a line: Inhibition of SAE in human HCT116 cells assessed as reduction in redistribution of SUMO2/3 proteins from nucleus to cytosol incubated for 4 hrs by immunofluorescence assay. The format is cell-based, HCT-116. In a few lines: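 HCT-116 cells exposed to compound across a concentration range for 4 h, then stained with anti-SUMO2/3 monoclonal antibody. Automated imaging scored the nuclear (inner) to cytoplasmic (outer) SUMO2/3 ratio. IC50 taken from the dose response.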

A short description of experiment [5]: Inhibition of recombinant UAE (unknown origin) in presence of ATP at Km concentration by HTRF assay. The arrangement: species or system Homo sapiens.

T1 sequence (Q9UBE0 whole entry): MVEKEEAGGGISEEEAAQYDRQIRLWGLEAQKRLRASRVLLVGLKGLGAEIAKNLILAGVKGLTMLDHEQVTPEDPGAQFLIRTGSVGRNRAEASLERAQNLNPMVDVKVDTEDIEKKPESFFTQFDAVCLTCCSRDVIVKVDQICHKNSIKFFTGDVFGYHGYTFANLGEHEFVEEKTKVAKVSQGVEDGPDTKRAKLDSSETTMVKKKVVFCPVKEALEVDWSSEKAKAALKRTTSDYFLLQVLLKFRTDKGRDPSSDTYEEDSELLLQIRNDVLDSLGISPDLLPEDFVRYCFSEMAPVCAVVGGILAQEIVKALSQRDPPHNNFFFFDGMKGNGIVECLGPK
T1 sequence (Q9UBT2 whole entry): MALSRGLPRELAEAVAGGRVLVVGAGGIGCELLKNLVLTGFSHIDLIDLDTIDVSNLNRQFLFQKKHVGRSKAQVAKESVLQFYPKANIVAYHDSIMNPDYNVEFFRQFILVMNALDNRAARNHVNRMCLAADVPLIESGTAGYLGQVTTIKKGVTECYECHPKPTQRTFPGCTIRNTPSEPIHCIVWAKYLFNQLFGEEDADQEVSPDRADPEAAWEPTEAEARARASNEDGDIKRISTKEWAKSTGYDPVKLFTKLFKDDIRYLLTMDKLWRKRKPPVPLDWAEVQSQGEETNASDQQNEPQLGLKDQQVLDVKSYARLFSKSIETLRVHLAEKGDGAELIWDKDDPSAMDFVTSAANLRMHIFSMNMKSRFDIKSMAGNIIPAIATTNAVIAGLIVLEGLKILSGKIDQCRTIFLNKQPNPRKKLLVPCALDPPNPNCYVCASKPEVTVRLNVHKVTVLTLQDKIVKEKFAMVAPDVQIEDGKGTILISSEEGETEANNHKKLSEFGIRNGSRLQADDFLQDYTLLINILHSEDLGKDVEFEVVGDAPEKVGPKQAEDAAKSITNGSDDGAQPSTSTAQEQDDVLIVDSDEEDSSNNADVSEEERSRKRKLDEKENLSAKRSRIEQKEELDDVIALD

Broadly, the IC50 is the point on the concentration scale where inhibition reaches its midpoint. For the compound `NS(=O)(=O)OC[C@H]1C[C@@H](Nc2ncncc2C(=O)c2cc(Cc3cccc(Cl)c3)c(Cl)s2)C[C@@H]1O`, the concentration for half-maximal inhibition (IC50) at SUMO-activating enzyme [1] is 184 nM; at SUMO-activating enzyme [2], 1400 nM; at NEDD8 activating enzyme it was 681 nM; on SUMO-activating enzyme [3], 3.6 nM; at SUMO-activating enzyme [4], 108 nM; in experiment [5], greater than 1000 nM.
As for `NC(c1cccc(Cl)c1)c1cc(C(=O)c2cncnc2N[C@@H]2C[C@H](COS(N)(=O)=O)[C@@H](O)C2)sc1Cl` (stereo not given in full), the half-inhibitory concentration (IC50) at SUMO-activating enzyme [1] is 17 nM; on SUMO-activating enzyme [2], 39 nM; at NEDD8 activating enzyme, 861 nM; on SUMO-activating enzyme [3] it was 0.4 nM; on SUMO-activating enzyme [4], 10 nM; in experiment [5], greater than 1000 nM.
Consider `NS(=O)(=O)OC[C@H]1C[C@@H](Nc2ncncc2C(=O)c2cc(C(O)c3cccc(Cl)c3)cs2)C[C@@H]1O` (stereo in doubt; 30), for which the concentration for half-maximal inhibition (IC50) on SUMO-activating enzyme [1] was 1210 nM; at SUMO-activating enzyme [2], greater than 10000 nM; at NEDD8 activating enzyme it was 114 nM; on SUMO-activating enzyme [3], 1 nM; at SUMO-activating enzyme [4], 660 nM; in experiment [5], greater than 1000 nM.
With `Cc1sc(C(=O)c2cncnc2N[C@@H]2C[C@H](COS(N)(=O)=O)[C@@H](O)C2)cc1C(N)c1cccc(Cl)c1` (stereo not given in full), the IC50 at SUMO-activating enzyme [1] is 19 nM; at SUMO-activating enzyme [2], 38 nM; on NEDD8 activating enzyme, 235 nM; at SUMO-activating enzyme [3], 0.2 nM; on SUMO-activating enzyme [4], 16 nM; in experiment [5], greater than 1000 nM.
Consider `Cc1sc(C(=O)c2cncnc2N[C@@H]2C[C@H](COS(N)(=O)=O)[C@@H](O)C2)cc1C1OCCc2ccc(Cl)nc21` (stereo not given in full), for which the IC50 was 18 nM at SUMO-activating enzyme [1]; 89 nM at SUMO-activating enzyme [2]; 203 nM at NEDD8 activating enzyme; 0.1 nM on SUMO-activating enzyme [3]; 20 nM on SUMO-activating enzyme [4]; greater than 1000 nM in experiment [5].
Consider `NC(c1cccc(Cl)c1)c1csc(C(=O)c2cncnc2N[C@@H]2C[C@H](COS(N)(=O)=O)[C@@H](O)C2)c1` (stereo in doubt; 33), for which the IC50 was 83 nM at SUMO-activating enzyme [1]; 499 nM on SUMO-activating enzyme [2]; greater than 1000 nM at NEDD8 activating enzyme; 0.7 nM at SUMO-activating enzyme [3]; 50 nM on SUMO-activating enzyme [4].
For `NS(=O)(=O)OC[C@H]1C[C@@H](Nc2ncncc2C(=O)c2ccn(Cc3cccc(OC(F)(F)F)c3)n2)C[C@@H]1O`, the concentration for half-maximal inhibition (IC50) was greater than 1000 nM on NEDD8 activating enzyme, 2.1 nM at SUMO-activating enzyme [3], 78 nM at SUMO-activating enzyme [4] and greater than 1000 nM in experiment [5].
Take `NS(=O)(=O)OC[C@H]1C[C@@H](Nc2ncncc2C(=O)c2cc(C(O)c3cccc(Cl)c3)cs2)C[C@@H]1O` (stereo in doubt; 31): the 50% inhibitory concentration (IC50) at SUMO-activating enzyme [1] turned out to be 43 nM; on SUMO-activating enzyme [2], 955 nM; on NEDD8 activating enzyme, 216 nM; at SUMO-activating enzyme [3], 0.2 nM; at SUMO-activating enzyme [4], 55 nM.
For the compound `Cc1sc(C(=O)c2cncnc2N[C@@H]2C[C@H](COS(N)(=O)=O)[C@@H](O)C2)cc1C1OCCc2cccnc21` (stereo not given in full), the half-maximal inhibitory concentration (IC50) at SUMO-activating enzyme [1] was 19 nM; on SUMO-activating enzyme [2] it was 64 nM; on NEDD8 activating enzyme, 507 nM; at SUMO-activating enzyme [3] it was 0.2 nM; in experiment [5], greater than 1000 nM.
For `NS(=O)(=O)OC[C@H]1C[C@@H](Nc2ncncc2C(=O)c2cc(C3OCCc4c(Cl)cccc43)cs2)C[C@@H]1O` (stereo not given in full), the half-inhibitory concentration (IC50) was 265 nM on NEDD8 activating enzyme, 1.7 nM at SUMO-activating enzyme [3], 76 nM on SUMO-activating enzyme [4] and greater than 1000 nM in experiment [5].
Consider `NS(=O)(=O)OC[C@H]1C[C@@H](Nc2ncncc2C(=O)c2ccn(Cc3ccccc3)n2)[C@@H](F)[C@@H]1O`, for which the IC50 at NEDD8 activating enzyme was found to be 688 nM; on SUMO-activating enzyme [3], 2.3 nM; at SUMO-activating enzyme [4], 260 nM; in experiment [5], 492 nM.
For `NS(=O)(=O)OC[C@H]1C[C@@H](Nc2ncncc2C(=O)c2cnn(Cc3ccccc3)c2)C[C@@H]1O` the same measures were 122 nM, 6.3 nM, 2940 nM and greater than 1000 nM.
For `NS(=O)(=O)OC[C@H]1C[C@@H](Nc2ncncc2C(=O)c2ccn(Cc3cccc(Br)n3)n2)C[C@@H]1O`, the IC50 on NEDD8 activating enzyme was 581 nM; at SUMO-activating enzyme [3], 0.7 nM; on SUMO-activating enzyme [4], 49 nM; in experiment [5] it was greater than 1000 nM.
